The source made the active and inactive calls. The calls are words filed in the database; no cut-off is given here.
Legend:
[1] = system: Influenza A virus; assay: Antiviral activity against oseltamivir-resistant Influenza A/WSN/33 (H1N1) virus expressing neuraminidase H274Y mutant gene infected in BALB/c mouse assessed as survival of mouse at 45 mg/kg, im administered as single dose; format: functional, organism-based; parameters: dose 45 mg/kg; settings: A/WSN/1933(H1N1)
Outline: (§1)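 Male BALB/c mice, 6–8 weeks old and 20–25 g, were randomized by weight, 4 per cage, in groups of 12. Drug at 50 mg/ml in saline buffered to pH 3.0 was given by IM hip injection, first dose 1 h before challenge. Mice were infected intranasally under isoflurane with 8 × 10^3 PFU of cell-grown recombinant virus in 30 μl PBS. Mortality was recorded daily for 14 days.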

[2] = system: Influenza A virus; assay: Antiviral activity against oseltamivir-resistant Influenza A/WSN/33 (H1N1) virus expressing neuraminidase H274Y mutant gene infected in BALB/c mouse assessed as survival of mouse at 90 mg/kg, im administered as single dose; format: functional, organism-based; parameters: dose 90 mg/kg; settings: A/WSN/1933(H1N1); outline: as §1
[3] = system: Influenza A virus; assay: Antiviral activity against oseltamivir-resistant Influenza A/WSN/33 (H1N1) virus expressing neuraminidase H274Y mutant gene infected in BALB/c mouse assessed as survival of mouse at 45 mg/kg, im once daily for 5 days; format: functional, organism-based; parameters: dose 45 mg/kg; settings: A/WSN/1933(H1N1); outline: as §1
[4] = system: Mus musculus; assay: Toxicity against oseltamivir-resistant Influenza A/WSN/33 (H1N1) virus expressing neuraminidase H274Y mutant gene infected BALB/c mouse assessed as weight loss at 45 mg/kg, im administered as single dose and measured after 6 days; format: organism-based; parameters: dose 45 mg/kg, route intramuscular; settings: in vivo, 144 h
Outline: (§2)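 Male BALB/c mice, groups of 12, received IM drug at 50 mg/ml in pH 3.0 buffered saline, starting 1 h before intranasal infection with 8 × 10^3 PFU of recombinant virus. Body weight was monitored daily for 14 days. Mean weight loss was compared across regimens by one-way ANOVA, with uninfected PBS-treated mice as reference.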

[5] = system: Mus musculus; assay: Toxicity against oseltamivir-resistant Influenza A/WSN/33 (H1N1) virus expressing neuraminidase H274Y mutant gene infected BALB/c mouse assessed as weight loss at 90 mg/kg, im administered as single dose and measured after 14 days; format: organism-based; parameters: dose 90 mg/kg, route intramuscular; settings: in vivo, 336 h; outline: as §2
[6] = system: Mus musculus; assay: Toxicity against oseltamivir-resistant Influenza A/WSN/33 (H1N1) virus expressing neuraminidase H274Y mutant gene infected BALB/c mouse assessed as weight loss at 45 mg/kg, im once daily for 5 days measured after 14 days; format: organism-based; parameters: dose 45 mg/kg, route intramuscular; settings: in vivo, 336 h; outline: as §2
[7] = system: Influenza A virus; assay: Antiviral activity against oseltamivir-resistant Influenza A/WSN/33 (H1N1) virus expressing neuraminidase H274Y mutant gene infected in BALB/c mouse assessed as log reduction in lung viral titer at 45 mg/kg, im administered as single dose and measured after 4 days; format: functional, A/WSN/1933(H1N1); settings: route intramuscular
Outline: (§3)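 Male BALB/c mice received IM drug at 50 mg/ml in pH 3.0 buffered saline, starting 1 h before intranasal infection with 8 × 10^3 PFU of recombinant virus. Subgroups of 4 were sacrificed on day 4. Lungs were homogenized in 2 ml PBS with antibiotics and spun at 600 × g for 10 min. Supernatants were plaque-titrated on MDBK cells in triplicate. Comparison to untreated infected mice used a two-tailed unpaired t test.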

[8] = system: Influenza A virus; assay: Antiviral activity against oseltamivir-resistant Influenza A/WSN/33 (H1N1) virus expressing neuraminidase H274Y mutant gene infected in BALB/c mouse assessed as log reduction in lung viral titer at 90 mg/kg, im administered as single dose and measured after 4 days; format: functional, A/WSN/1933(H1N1); settings: route intramuscular; outline: as §3
[9] = system: Influenza A virus; assay: Antiviral activity against oseltamivir-resistant Influenza A/WSN/33 (H1N1) virus expressing neuraminidase H274Y mutant gene infected in BALB/c mouse assessed as log reduction in lung viral titer at 45 mg/kg, im once daily for 5 days; format: functional, A/WSN/1933(H1N1); settings: route intramuscular; outline: as §3

CCC(CC)[C@H](NC(C)=O)[C@@H]1[C@H](O)[C@@H](C(=O)O)C[C@H]1NC(=N)N [PERAMIVIR ANHYDROUS] was tested, and the Activity [1] was “inactive”, the Activity [2] was “inactive” and the Activity [3] was “inactive”. For the same compound, the Activity [4] was “Toxic”, the Activity [5] was “Non-toxic” and the Activity [6] was “Non-toxic”. It also gave an FC [7] of 1.5, an FC [8] of 1.5 and an FC [9] of 1.5.

— ChEMBL document CHEMBL1275600, “Prophylactic activity of intramuscular peramivir in mice infected with a recombinant influenza A/WSN/33 (H1N1) virus containing the H274Y neuraminidase mutation” (Antimicrob Agents Chemother, 2010)
